≈ marks a conversion by molar mass, not a printed value. Calls of active or inactive are those of the source. The rule behind the calls is not given here.
Tests used:
Type in all cases: functional, organism-based
Aspergillus niger = assay: Antifungal activity against Aspergillus niger NCTC 275 after 4 days; details: NCTC 275, 96 h
Method in brief: (§1)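 Compounds were incorporated into agar medium at final concentrations of 200, 100, 50 and 10 µg/mL. A disc of fungal mycelium was placed at the centre of each Petri dish. Plates were incubated at 37 °C until the control plates reached full growth (4 days). Inhibition diameter was then measured and IC50 derived. Values are means of replicates.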

Fusarium oxysporum = assay: Antifungal activity against Fusarium oxysporum after 4 days; details: 96 h; method in brief: as §1
Staphylococcus aureus [1] = assay: Antibacterial activity against methicillin-resistant Staphylococcus aureus NCTC 10442 assessed as protein content after 3 hrs by bradford method; details: NCTC 10442, 3 h
Method in brief: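 MRSA exposed to compounds dissolved in DMSO, with a DMSO-only negative control and gentamycin at the same concentrations in sterile water as positive control. Incubated 3 h at 37 °C; growth read as protein content by the Bradford method and plotted against compound concentration.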

Staphylococcus aureus [2] = assay: Antibacterial activity against methicillin-resistant Staphylococcus aureus NCTC 10442 by paper disc diffusion method
Escherichia coli = assay: Antibacterial activity against Escherichia coli by paper disc diffusion method

SMILES | IC50 (Aspergillus niger) | IC50 (Fusarium oxysporum) | IC50 (Staphylococcus aureus [1]) | Activity (Staphylococcus aureus [2]) | Activity (Escherichia coli)
COc1ccc2oc(C3CCCCC3)cc(=O)c2c1 | 58.9 µg/mL (≈ 228 µM) | 117 µg/mL (≈ 452 µM) | 69.6 µg/mL (≈ 269 µM) | Active | inactive
O=c1cc(C2CCCCC2)oc2ccc(Br)cc12 | 90.4 µg/mL (≈ 294 µM) | 107 µg/mL (≈ 347 µM) | 12000 µg/mL (≈ 39100 µM) | Active | inactive
O=c1cc(-c2ccc(F)cc2)oc2ccc(Br)cc12 | 142 µg/mL (≈ 444 µM) | 682 µg/mL (≈ 2140 µM) | – | – | –
O=c1cc(-c2ccc(Cl)cc2)oc2ccc(Br)cc12 | 157 µg/mL (≈ 469 µM) | 282 µg/mL (≈ 840 µM) | – | – | –
O=c1cc(-c2ccccc2)oc2ccc(Br)cc12 [6-BROMOFLAVONE] | 77.1 µg/mL (≈ 256 µM) | 26900 µg/mL (≈ 89400 µM) | – | – | –

Further lines, with some results ahead:

IC50 (Aspergillus niger) | IC50 (Fusarium oxysporum) | SMILES | IC50 (Staphylococcus aureus [1]) | Activity (Staphylococcus aureus [2]) | Activity (Escherichia coli)
60.3 µg/mL (≈ 138 µM) | 65.2 µg/mL (≈ 149 µM) | O=c1cc(-c2cc(C(F)(F)F)cc(C(F)(F)F)c2)oc2ccc(Br)cc12 | – | – | –
83.4 µg/mL (≈ 252 µM) | 2250 µg/mL (≈ 6790 µM) | COc1ccc(-c2cc(=O)c3cc(Br)ccc3o2)cc1 | – | – | –
28.2 µg/mL (≈ 85.2 µM) | 176 µg/mL (≈ 531 µM) | COc1ccc2c(=O)cc(-c3ccc(Br)cc3)oc2c1 | – | – | –
41.9 µg/mL (≈ 146 µM) | 1430 µg/mL (≈ 4980 µM) | COc1ccc2oc(-c3ccc(Cl)cc3)cc(=O)c2c1 | – | – | –
178 µg/mL (≈ 553 µM) | 10600 µg/mL (≈ 33000 µM) | COc1ccc2c(=O)cc(-c3cc(Cl)cc(Cl)c3)oc2c1 | – | – | –
93.4 µg/mL (≈ 241 µM) | 177 µg/mL (≈ 457 µM) | COc1ccc2oc(-c3cc(C(F)(F)F)cc(C(F)(F)F)c3)cc(=O)c2c1 | – | – | –

From ChEMBL document CHEMBL1141646, “Microwave-assisted synthesis and antimicrobial activities of flavonoid derivatives” (Bioorg Med Chem Lett, 2008)
